How the values were obtained:
[1] = Negative inotropic activity in guinea pig left atrium assessed as decrease in developed tension at 10^-5 M relative to control; format: functional, Cavia porcellus, Cardiac atrium; parameters: scale not given: the % may be the effect or the level left
[2] = Displacement of [3H]-PN200-110 from L-type calcium channel in Hartley guinea pig ventricular membrane […] after 90 mins; parameters: species or system Cavia porcellus
[3] = Negative chronotropic activity in guinea pig right atrium assessed as decrease in atrial rate; format: functional, tissue-based; conditions: Cavia porcellus, Cardiac atrium
Outline: (§1)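 Isolated guinea pig atria are used, with left atria driven at 1 Hz. Compounds are added cumulatively. EC50 is derived from log concentration−response curves by Litchfield–Wilcoxon probit analysis, n = 6−7. EC50 is not calculated when the maximal effect is below 50%.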

Ileum [4] = assay: Relaxant activity in potassium depolarized guinea pig ileum longitudinal smooth muscle assessed as inhibition of calcium-induced contraction at 5x10'-9 M relative to control; format: functional, Cavia porcellus; parameters: scale not given: the % may be the effect or the level left
Outline: (§2)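 Guinea pig aortic strips and ileum longitudinal smooth muscle were depolarized with 80 mM K⁺. Calcium-induced contraction was measured with cumulative compound addition, and inhibition was expressed as percent change from control (n = 6−7). Differences from control at each concentration were tested by Student's t-test, P < 0.05, and data are mean SEM.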

[5] = Displacement of [3H]-PN200-110 from voltage-gated calcium channel subunit alpha Cav1.2a (unknown origin) expressed in HEK293 cells after 90 mins by liquid scintillation counting analysis; format: cell-based, Homo sapiens
Outline: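 Intact HEK-293 cells stably transfected with a rabbit Cav1.2a (α1c-a) plasmid are used. They are incubated with 0.5 nM (+)-[5-methyl-3H]PN200-110 plus competitor at 0.001−100 μM, from 10⁻² M DMSO stocks diluted in buffer. IC50 values are given as mean ± SEM.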

[6] = Displacement of [3H]-PN200-110 from L-type calcium channel in Hartley guinea pig atrial membrane after 90 mins; format: cell membranes, Cavia porcellus, Cardiac atrium
Outline: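 Guinea pig atrial membranes are labelled at the 1,4-DHP site with (+)-[5-methyl-3H]PN200-110 at 0.5 nM. Competitor is added over 0.001−100 μM from 10⁻² M DMSO stocks diluted in buffer. Results are given as IC50 and Ki, mean ± SEM. Student's t-test is applied with P<0.001.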

[7] = Displacement of [3H]-PN200-110 from L-type calcium channel dihydropyridine binding site in Wistar rat cortex homogenate after 60 mins by liquid scintillation spectometric analysis; format: tissue-based
Outline: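 Competition binding on rat cortex homogenate with (+)-[5-methyl-3H]PN200-110. Compounds are dissolved in DMSO as 10⁻² M stocks and diluted in buffer. Six displacer concentrations are tested, each in triplicate. IC50 is obtained by −log probit analysis and Ki by the Prusoff method. Values are mean ± SEM of 3−5 separate experiments done in triplicate.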

Cavia porcellus [8] = species on record: Cavia porcellus; assay: Displacement of [3H]-PN200-110 from L-type calcium channel in Hartley guinea pig atrial membrane at 100 uM after 90 mins relative to control; format: cell membranes; conditions: Cardiac atrium
Aorta [9] = assay: Relaxant activity in potassium depolarized guinea pig aortic strips assessed as inhibition of calcium-induced contraction at 10^-6 M relative to control; format: functional, Cavia porcellus; parameters: scale not given: the % may be the effect or the level left; outline: as §2
[10] = Negative chronotropic activity in guinea pig right atrium assessed as decrease in atrial rate at 10^-7 M relative to control; format: functional, Cavia porcellus, Cardiac atrium; parameters: scale not given: the % may be the effect or the level left
Outline: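 Spontaneously beating isolated guinea pig right atrium. Compounds added cumulatively. The decrease in atrial rate is expressed as percent change from control. At each concentration, the difference from control was tested by Student's t-test, with significance at P<0.05. Data are given as mean SEM.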

HEK293 = assay: Displacement of [3H]-PN200-110 from voltage-gated calcium channel subunit alpha Cav1.2a (unknown origin) expressed in HEK293 cells at 100 uM after 90 mins by liquid scintillation counting analysis relative to control; format: cell-based; conditions: Homo sapiens
Cavia porcellus [11] = species on record: Cavia porcellus; assay: Displacement of [3H]-PN200-110 from L-type calcium channel in Hartley guinea pig ventricular membrane […] after 90 mins relative to control
[12] = Negative inotropic activity in guinea pig left atrium assessed as decrease in developed tension; format: functional, tissue-based; conditions: Cavia porcellus, Cardiac atrium; outline: as §1
Rattus norvegicus = species on record: Rattus norvegicus; assay: Displacement of [3H]-PN200-110 from L-type calcium channel dihydropyridine binding site in Wistar rat cortex homogenate at 100 uM after 60 mins by liquid scintillation spectometric analysis relative to control; format: tissue-based
Outline: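 Binding on rat cortex homogenate using (+)-[5-methyl-3H]PN200-110. The read-out is percent of maximal radioligand displacement at 100 μM test compound. Compounds are made up as 10⁻² M DMSO stocks and diluted in buffer. Values are from 3−5 separate experiments done in triplicate.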

[13] = Negative inotropic activity in guinea pig left atrium assessed as decrease in developed tension at 10^-4 M relative to control; format: functional, Cavia porcellus, Cardiac atrium; parameters: scale not given: the % may be the effect or the level left
Ileum [14] = assay: Relaxant activity in potassium depolarized guinea pig ileum longitudinal smooth muscle assessed as inhibition of calcium-induced contraction; format: functional, tissue-based; conditions: Cavia porcellus
Outline: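 K⁺-depolarized (80 mM) guinea pig ileum longitudinal smooth muscle is used. Calcium-induced contraction is measured with cumulative compound addition.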

Aorta [15] = assay: Relaxant activity in potassium depolarized guinea pig aortic strips assessed as inhibition of calcium-induced contraction at 10^-4 M relative to control; format: functional, Cavia porcellus; parameters: scale not given: the % may be the effect or the level left
Outline: (§3)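 Guinea pig aortic strips and ileum longitudinal smooth muscle are depolarized with 80 mM K⁺. The read-out is percent inhibition of calcium-induced contraction. Aorta is tested at 10⁻⁴ M and ileum at 10⁻⁵ M.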

[16] = Negative chronotropic activity in guinea pig right atrium assessed as decrease in atrial rate at 5x10'-6 M relative to control; format: functional, Cavia porcellus, Cardiac atrium; parameters: scale not given: the % may be the effect or the level left
Ileum [17] = assay: Relaxant activity in potassium depolarized guinea pig ileum longitudinal smooth muscle assessed as inhibition of calcium-induced contraction at 10^-7 M relative to control; format: functional, Cavia porcellus; parameters: scale not given: the % may be the effect or the level left
[18] = Negative chronotropic activity in guinea pig right atrium assessed as decrease in atrial rate at 10^-4 M relative to control; format: functional, Cavia porcellus, Cardiac atrium; parameters: scale not given: the % may be the effect or the level left
Outline: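 The read-out is decrease in rate of spontaneously beating isolated guinea pig right atrium at 10⁻⁴ M. It is expressed as percent change from control, n = 7−8.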

[19] = Negative inotropic activity in guinea pig right atrium assessed as decrease in developed tension; format: functional, tissue-based; conditions: Cavia porcellus, Cardiac atrium
Ileum [20] = assay: Relaxant activity in potassium depolarized guinea pig ileum longitudinal smooth muscle assessed as inhibition of calcium-induced contraction at 10^-5 M relative to control; format: functional, Cavia porcellus; parameters: scale not given: the % may be the effect or the level left; outline: as §3
[21] = Negative inotropic activity in guinea pig right atrium assessed as decrease in developed tension at 10^-5 M relative to control; format: functional, Cavia porcellus, Cardiac atrium; parameters: scale not given: the % may be the effect or the level left
Outline: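 The read-out is decrease in developed tension of spontaneously beating isolated guinea pig right atrium at 10⁻⁵ M. It is expressed as percent change from control, n = 7−8.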

[22] = Negative inotropic activity in guinea pig left atrium assessed as decrease in developed tension at 10^-6 M relative to control; format: functional, Cavia porcellus, Cardiac atrium; parameters: scale not given: the % may be the effect or the level left
Ileum [23] = assay: Relaxant activity in potassium depolarized guinea pig ileum longitudinal smooth muscle assessed as inhibition of calcium-induced contraction at 5x10'-5 M relative to control; format: functional, Cavia porcellus; parameters: scale not given: the % may be the effect or the level left
[24] = Negative chronotropic activity in guinea pig right atrium assessed as decrease in atrial rate at 5x10'-5 M relative to control; format: functional, Cavia porcellus, Cardiac atrium; parameters: scale not given: the % may be the effect or the level left
Aorta [25] = assay: Relaxant activity in potassium depolarized guinea pig aortic strips assessed as inhibition of calcium-induced contraction at 5x10'-5 M relative to control; format: functional, Cavia porcellus; parameters: scale not given: the % may be the effect or the level left
Ileum [26] = assay: Relaxant activity in potassium depolarized guinea pig ileum longitudinal smooth muscle assessed as inhibition of calcium-induced contraction at 10^-4 M relative to control; format: functional, Cavia porcellus; parameters: scale not given: the % may be the effect or the level left
Ileum [27] = assay: Relaxant activity in potassium depolarized guinea pig ileum longitudinal smooth muscle assessed as inhibition of calcium-induced contraction at 5x10'-7 M relative to control; format: functional, Cavia porcellus; parameters: scale not given: the % may be the effect or the level left
Aorta [28] = assay: Relaxant activity in potassium depolarized guinea pig aortic strips assessed as inhibition of calcium-induced contraction at 10^-5 M relative to control; format: functional, Cavia porcellus; parameters: scale not given: the % may be the effect or the level left

| Compound | Activity [1] | IC50 [2] | Ki [2] | EC50 [3] | IC50 [5] | Ki [5] | IC50 [6] | Ki [6] | IC50 [7] | Ki [7] | %max (Cavia porcellus [8]) | %max (HEK293) | %max (Cavia porcellus [11]) | EC50 [12] | %max (Rattus norvegicus) | Activity [13] | IC50 (Ileum [14]) | Activity (Aorta [15]) | Activity [16] | Activity [22] | further results |
| --- | --- | --- | --- | --- | --- | --- | --- | --- | --- | --- | --- | --- | --- | --- | --- | --- | --- | --- | --- | --- | --- |
| COC(=O)C1=C(C)NC(C)=C(C(=O)OC)C1c1ccccc1[N+](=O)[O-] [NIFEDIPINE] | 97% | 5.7 nM | 2 nM | 39 nM | 86 nM | 32 nM | 5.1 nM | 1.5 nM | 6.1 nM | 1.9 nM | 72% | 75% | 80% | 260 nM | 92% | – | – | – | – | – | Activity (Ileum [4]): 70%; Activity (Aorta [9]): 82%; Activity [10]: 85% |
| COC(=O)C1=C(C)NC(C)=C(C(=O)OC)C1c1c(-c2ccsc2)nc2sccn12 | – | 2050 nM | 740 nM | 1060 nM | 490 nM | 150 nM | 240 nM | 52 nM | 1030 nM | 740 nM | 60% | 65% | 70% | – | 53% | 47% | 2.3 nM | 11% | 87% | – | Activity (Ileum [17]): 85% |
| COC(=O)C1=C(C)NC(C)=C(C(=O)OC)C1c1c(-c2c(Cl)csc2Cl)nc2sc(C)cn12 | 60% | – | – | – | – | – | – | – | – | – | – | – | – | 310 nM | – | – | 3230 nM | 31% | – | – | Activity [18]: 22%; EC50 [19]: 730 nM; Activity (Ileum [20]): 87%; Activity [21]: 82% |
| COC(=O)C1=C(C)NC(C)=C(C(=O)OC)C1c1c(-c2cccnc2)nc2sc(C)cn12 | – | – | – | 12500 nM | – | – | 22 nM | 4.8 nM | 100 nM | 59 nM | 52% | < 50% | < 50% | – | 70% | – | 16000 nM | – | – | 18% | Activity (Ileum [23]): 83%; Activity [24]: 86%; Activity (Aorta [25]): 19% |
| COC(=O)C1=C(C)NC(C)=C(C(=O)OC)C1c1c(-c2ccncc2)nc2sc(C)cn12 | – | – | – | 7490 nM | – | – | – | – | – | – | – | – | – | – | – | – | 9690 nM | 4% | – | 44% | Activity (Ileum [26]): 97%; Activity [24]: 93% |
| COC(=O)C1=C(C)NC(C)=C(C(=O)OC)C1c1c(-c2cccs2)nc2sccn12 | – | – | – | 1300 nM | 2150 nM | 710 nM | – | – | – | – | < 50% | 50% | < 50% | – | – | 46% | 110 nM | – | 85% | – | Activity (Ileum [27]): 91%; Activity (Aorta [28]): 23% |

— ChEMBL document CHEMBL2380289, “Ligand based approach to L-type calcium channel by imidazo[2,1-b]thiazole-1,4-dihydropyridines: from heart activity to brain affinity” (J Med Chem, 2013)
